Results as given in ChEMBL document CHEMBL1149591, “QSAR studies and pharmacophore identification for arylsubstituted cycloalkenecarboxylic acid methyl esters with affinity for the human dopamine transporter” (Bioorg Med Chem, 2007).

Biological target: Sodium-dependent dopamine transporter (Homo sapiens, UniProt Q01959)
Assay: Inhibition of human DAT expressed in COS1 cells
Format: cell-based, COS-1
Procedure, shortened: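 COS-1 cells stably transfected with hDAT (pIRES, Blasticidin selection), grown in DMEM/10% FCS at 37 °C, 5% CO2. Membranes homogenized in 150 mM NaCl/50 mM Tris/20 mM EDTA, resuspended in PBSCM.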

Sequence of Sodium-dependent dopamine transporter (Q01959 whole entry): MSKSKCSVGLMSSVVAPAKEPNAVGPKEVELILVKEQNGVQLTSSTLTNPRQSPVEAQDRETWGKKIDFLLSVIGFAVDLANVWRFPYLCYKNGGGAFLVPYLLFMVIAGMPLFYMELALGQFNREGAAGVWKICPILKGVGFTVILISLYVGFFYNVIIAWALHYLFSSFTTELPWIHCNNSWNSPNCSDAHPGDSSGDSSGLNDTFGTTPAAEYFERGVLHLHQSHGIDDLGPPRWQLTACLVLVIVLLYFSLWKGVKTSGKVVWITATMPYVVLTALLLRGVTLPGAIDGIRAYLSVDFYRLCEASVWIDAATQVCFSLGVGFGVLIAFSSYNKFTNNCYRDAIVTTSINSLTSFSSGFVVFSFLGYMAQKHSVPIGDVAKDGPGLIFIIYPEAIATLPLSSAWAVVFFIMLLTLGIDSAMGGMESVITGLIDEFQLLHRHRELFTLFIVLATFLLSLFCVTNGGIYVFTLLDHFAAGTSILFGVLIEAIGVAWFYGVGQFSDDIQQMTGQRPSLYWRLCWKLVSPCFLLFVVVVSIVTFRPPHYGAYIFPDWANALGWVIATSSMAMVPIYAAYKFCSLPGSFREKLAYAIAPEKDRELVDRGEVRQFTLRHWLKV

Q: With `COC(=O)C1=C(c2cccc(Cl)c2)CCCC1` as the molecule, how does the Ki (read-out: -Log Ki (converted)) read?
A: 117 µM

Q: With `COC(=O)C1=C(c2ccc3ccccc3c2)CCCC1` as the molecule, how does the Ki (read-out: -Log Ki (converted)) read?
A: 11.7 µM

Q: `COC(=O)C1=C(c2cccc(Cl)c2)CCC1` was tested. Which Ki (read-out: -Log Ki (converted)) did it give?
A: 34.7 µM

Q: How did the Ki (read-out: -Log Ki (converted)) turn out when `COC(=O)C1=C(c2ccc(C(C)=O)cc2)CCC1` was run?
A: 331 µM

Q: For `COC(=O)C1=C(c2ccc(Cl)cc2)C2CCC1N2` (stereo unspecified), which Ki (read-out: -Log Ki (converted)) is on record?
A: 26.9 µM

Q: For `COC(=O)C1=C(c2cc(C)c(C)cc2C)C2CCC1C2` (stereo unspecified), which Ki (read-out: Ki) is on record?
A: 32.2 µM

Q: `COC(=O)C1=C(c2ccc(Cl)cc2)C2CCC1O2` (stereo unspecified) was tested. Which Ki (read-out: -Log Ki (converted)) did it give?
A: 18.2 µM

Q: `COC(=O)C1=C(c2ccc3ccccc3c2)C2CCC1N2` (stereo unspecified) was tested. Which Ki (read-out: -Log Ki (converted)) did it give?
A: 1.74 µM

Q: Which Ki (read-out: -Log Ki (converted)) does the source give for `COC(=O)C1=C(c2ccc(-c3ccccc3)cc2)C2CCC1C2` (stereo unspecified) here?
A: 603 µM

Q: With `COC(=O)C1=C(c2ccc(Cl)c(Cl)c2)C2CCC1C2` (stereo unspecified) as the molecule, how does the Ki (read-out: -Log Ki (converted)) read?
A: 6.76 µM

Q: `COC(=O)C1=C(c2cccc(Cl)c2Cl)C2CCC1C2` (stereo unspecified) was tested. Which Ki (read-out: -Log Ki (converted)) did it give?
A: 14.8 µM

Q: How did the Ki (read-out: -Log Ki (converted)) turn out when `COC(=O)C1=C(c2cccc(Cl)c2)C2CCC1N2` (stereo unspecified) was run?
A: 33.9 µM

Q: For `COC(=O)C1=C(c2cccc([N+](=O)[O-])c2)C2CCC1N2` (stereo unspecified), which Ki (read-out: Ki) is on record?
A: 232 µM

Q: For `COC(=O)C1=C(c2ccc(Cl)c(Cl)c2)CCC1`, which Ki (read-out: -Log Ki (converted)) is on record?
A: 1.95 µM

Q: With `COC(=O)C1=C(c2ccc(-c3ccccc3)cc2)C2CCC1N2` (stereo unspecified) as the molecule, how does the Ki (read-out: -Log Ki (converted)) read?
A: 24.5 µM

Q: How did the Ki (read-out: -Log Ki (converted)) turn out when `COC(=O)C1=C(c2ccc3ccccc3c2)C2CCC1C2` (stereo unspecified) was run?
A: 4.27 µM

Q: With `COC(=O)C1=C(c2ccc(Cl)cc2Cl)C2CCC1C2` (stereo unspecified) as the molecule, how does the Ki (read-out: -Log Ki (converted)) read?
A: 22.9 µM

Q: With `COC(=O)C1=C(c2cccc(Cl)c2)C2CCC1C2` (stereo unspecified) as the molecule, how does the Ki (read-out: -Log Ki (converted)) read?
A: 105 µM

Q: For `COC(=O)C1=C(c2ccccc2)C2CCC1N2` (stereo unspecified), which Ki (read-out: -Log Ki (converted)) is on record?
A: 447 µM

Q: `COC(=O)C1=C(c2ccc3ccccc3c2)CCC1` was tested. Which Ki (read-out: -Log Ki (converted)) did it give?
A: 4.17 µM

Q: `COC(=O)C1=C(c2ccc(Cl)c(Cl)c2)C2CCC1N2` (stereo unspecified) was tested. Which Ki (read-out: -Log Ki (converted)) did it give?
A: 1.1 µM

Q: `COC(=O)C1=C(c2ccccc2)C2CCC1C2` (stereo unspecified) was tested. Which Ki (read-out: -Log Ki (converted)) did it give?
A: 646 µM

Q: Which Ki (read-out: -Log Ki (converted)) does the source give for `COC(=O)C1=C(c2ccc(Cl)cc2)C2CCC1C2` (stereo unspecified) here?
A: 25.1 µM

Q: With `COC(=O)C1=C(c2ccccc2Cl)C2CCC1C2` (stereo unspecified) as the molecule, how does the Ki (read-out: -Log Ki (converted)) read?
A: 372 µM

Q: With `COC(=O)C1=C(c2ccc(C)c(F)c2)C2CCC1C2` (stereo unspecified) as the molecule, how does the Ki (read-out: Ki) read?
A: 56 µM

Q: `COC(=O)C1=C(c2ccc([N+](=O)[O-])cc2)C2CCC1N2` (stereo unspecified) was tested. Which Ki (read-out: Ki) did it give?
A: 67.9 µM
